Test results from ChEMBL document CHEMBL4765346, “Inhibitor design to target a unique feature in the folate pocket of Staphylococcus aureus dihydrofolate reductase” (Eur J Med Chem, 2020).
In brackets after ≈: the same amount, converted by molar mass. Activity calls are given as the source filed them. No cut-off for these calls is given here.

Key:
Staphylococcus aureus [1] = assay: Antibacterial activity against Staphylococcus aureus ATCC 29213 assessed as inhibition of bacterial growth incubated for 18 hrs by spectrophotometric method; format: functional
Summary of the method: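 Racemic compounds tested against standardized S. aureus strain 29213 cultures following CLSI procedure; MIC recorded; n = 2 independent assays, each with duplicate technical replicates.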

Staphylococcus aureus [2] = assay: (§1) Inhibition of recombinant Staphylococcus aureus DHFR expressed in Escherichia coli BL21 (DE3) using dihydrofolate as substrate and NADPH as cofactor incubated for 2.8 mins
Summary of the method: (§2)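 Recombinant S. aureus DHFR expressed in E. coli BL21 (DE3). Reaction reconstituted with NADPH and varied inhibitor concentrations (racemates, diluted from 10 mM DMSO stock), started by adding dihydrofolate. Run at 30 °C, rate followed 2.8 min over linear range. 50% activity point from 4-parameter fit of rate vs concentration. IC50 converted to Ki by Cheng-Prusoff using previously measured KM. n ≥ 3 independent assays, duplicate technical replicates.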

[3] = as §1; summary of the method: as §2

SMILES	MIC (Staphylococcus aureus [1]) [µg/mL]	inhibition (Staphylococcus aureus [2])	Ki [3] [nM]
COc1cc(Cc2cnc(N)nc2N)cc(/C=C/C(=O)N2N=Cc3ccccc3C2C(C)C)c1OC (configuration not stated)	0.188 (≈ 0.385 µM)	Active	
COc1cc2c(cc1OC)C(C1CC1)N(C(=O)/C=C/c1cc(Cc3cnc(N)nc3N)cc(OC)c1OC)N=C2 (racemic)	1 (≈ 1.84 µM)		0.7
COc1cc(Cc2cnc(N)nc2N)cc(/C=C/C(=O)N2N=Cc3ccccc3C2C=C(C)C)c1OC (configuration not stated)		Active	
COc1cc(Cc2cnc(N)nc2N)cc(/C=C/C(=O)N2N=Cc3ccccc3C2c2cc(C)cc(C)c2)c1OC (configuration not stated)		inactive	
CCCC1c2cc(OC)c(OC)cc2C=NN1C(=O)/C=C/c1cc(Cc2cnc(N)nc2N)cc(OC)c1OC (racemic)	1 (≈ 1.83 µM)		1.1
COc1cc(Cc2cnc(N)nc2N)cc(/C=C/C(=O)N2N=Cc3ccccc3C2c2ccccc2)c1OC (configuration not stated)		Active	
COc1cc(Cc2cnc(N)nc2N)cc(/C=C/C(=O)N2N=Cc3ccccc3C2Cc2ccc(C)cc2)c1OC (configuration not stated)	0.25 (≈ 0.456 µM)		2.3
CCCC1c2cc(C)c(C)cc2C=NN1C(=O)/C=C/c1cc(Cc2cnc(N)nc2N)cc(OC)c1OC (racemic)	0.5 (≈ 0.972 µM)		1.2
COc1cc(Cc2cnc(N)nc2N)cc(/C=C/C(=O)N2N=Cc3ccccc3C2C2CCCCC2)c1OC (configuration not stated)		Active	
COc1cc(Cc2cnc(N)nc2N)cc(/C=C/C(=O)N2N=Cc3ccccc3C2c2ccc(C)cc2)c1OC (configuration not stated)	0.046 (≈ 0.086 µM)	inactive	
CCCC1c2ccccc2C=NN1C(=O)/C=C/c1cc(Cc2cnc(N)nc2N)cc(OC)c1OC (configuration not stated)	0.0625 (≈ 0.128 µM)		1.2
COc1ccc(CC2c3ccccc3C=NN2C(=O)/C=C/c2cc(Cc3cnc(N)nc3N)cc(OC)c2OC)cc1 (configuration not stated)			1.2
COc1cc(Cc2cnc(N)nc2N)cc(/C=C/C(=O)N2N=Cc3ccccc3C2CC(C)C)c1OC (configuration not stated)		Active	
COc1cc(Cc2cnc(N)nc2N)cc(/C=C/C(=O)N2N=Cc3ccccc3C2CCC(F)(F)F)c1OC (configuration not stated)		Active	
CCC(CC)C1c2ccccc2C=NN1C(=O)/C=C/c1cc(Cc2cnc(N)nc2N)cc(OC)c1OC (configuration not stated)		inactive	
